High-throughput results deposited in PubChem BioAssay by several laboratories.
MC4R antag cAMP: blocks human MC4R cAMP signaling. inhibition, % at 6.5 µM. MC4R-expressing cells, MTII-stimulated cAMP, LANCE TR-FRET. P32245. 0.48% of 360,000 active. AID 540295;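 active = inhibition above its plate's cutoff, the mean of tested wells on that plate plus 3 SD, cut at about 29% in these data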;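 also: 0% = Melanotan II alone and 100% = Melanotan II plus saturating MCL0020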
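System: U2OS-MC4R stable cell line; Technique: Eu-cAMP/anti-cAMP TR-FRET, emission 671 nm; Repeats: single well per compound; Also added: Melanotan II; Dosing: one concentration, 6.5 µM nominal; Schedule: 30-min compound, 1-h challenge, 1-h detection, room temperature.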
MC4R ag barr: agonists of human melanocortin 4 receptor (MC4R) beta-arrestin | U2OS MC4R beta-arrestin complementation, luminescence; percent of melanotan II response, DMSO zero | P32245 | 0.98% of 360,000 active | AID 540308 | activation, % at 8.9 µM;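 active = activation above a per-plate cutoff, the mean activation of sample wells on that plate plus 3 SD, cut at about 8% in these data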
B2AR ag: agonists of human beta-2 adrenergic receptor inducing internalization | 0.43% of 340,000 active | AID 504454 | Am2.2-beta2AR cells, FAP receptor internalization, flow cytometry | response, % (no concentration beside the values);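 active = response above a set limit, near 3 SD of response in nonfluorescent compounds, cut at about 42% in these data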
HTR2A ag: activates the mouse 5-HT2A serotonin receptor. activation, % at 7.6 µM. P35363. 0.66% of 360,000 active. CHO-K1 mHTR2A beta-arrestin complementation, luminescence; percent of 30 µM serotonin response;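 active = activation above a run cutoff, the mean activation of all tested compounds plus 3 SD, cut at about 14% in these data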;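 also: 0% = plate median of compound wells and 100% = 30 µM serotonin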
Target sequence (P35363 whole entry, looked up): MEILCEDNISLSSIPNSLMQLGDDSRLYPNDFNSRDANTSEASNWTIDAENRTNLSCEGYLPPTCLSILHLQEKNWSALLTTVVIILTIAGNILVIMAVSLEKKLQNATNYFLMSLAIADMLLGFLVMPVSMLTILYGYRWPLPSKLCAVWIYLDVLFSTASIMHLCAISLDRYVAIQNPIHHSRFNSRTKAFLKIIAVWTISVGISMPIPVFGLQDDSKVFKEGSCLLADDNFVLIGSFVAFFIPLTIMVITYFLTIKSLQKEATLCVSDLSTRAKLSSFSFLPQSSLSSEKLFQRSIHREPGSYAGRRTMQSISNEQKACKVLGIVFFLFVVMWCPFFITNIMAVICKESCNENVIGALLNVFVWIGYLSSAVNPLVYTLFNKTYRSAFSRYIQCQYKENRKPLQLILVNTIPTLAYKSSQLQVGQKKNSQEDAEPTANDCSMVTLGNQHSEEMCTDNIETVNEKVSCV
TAAR1 agonist: agonists of human TAAR1 | Q96RJ0 | CHO RD-HGA16 TAAR1, Fluo-8 calcium fluorescence; vehicle wells 0%, saturating PEA agonist 100% | activation, % at 3 µM | 0.99% of 360,000 active;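 active = activation above the mean activation of all test compounds in the run plus 3 SD, cut at about 38% in these data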
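Assay system – CHO-derived RD-HGA16 cells with stable Gα16 and human TAAR1 · Compound dosing – one-point dosing at 3 µM (nominal) · Incubation – 17-24 h seeding, 75 min 37 °C dye, 30 min RT · Measured by – kinetic Fluo-8 calcium fluorescence · Control set – DMSO vehicle as 0%, PEA at EC100 as 100% · Repeats – single well for each compound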
TAAR1 antagonist: antagonists of human TAAR1; Q96RJ0; CHO RD-HGA16 TAAR1, Fluo-8 calcium fluorescence, antagonist; inhibition, % at 3 µM; 1.5% of 360,000 active; AID 624466;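 active = inhibition above a per-plate cutoff, the mean inhibition of test compounds on that plate plus 3 SD, cut at about 49% in these data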;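 also: 0% = DMSO plus EC80 beta-PEA response and 100% = DMSO alone without agonist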
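Test system – hTAAR1-expressing CHO RD-HGA16 cells, Gα16-coupled · Also added – β-PEA at EC80 concentration, post-compound challenge · Compound – 3 µM, single point · Incubation – dye loading 75 min at 37 °C, then 30 min room temperature · Measured by – Fluo-8 intracellular calcium dye fluorescence, real-time kinetic reads · Benchmarks – vehicle and agonist controls · Replicates – singlicate, one well per test compound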
TAAR1 ag confirm: human TAAR1 agonism, confirmed. AID 651783. CHO RD-HGA16 TAAR1, Fluo-8 calcium fluorescence; scaled: DMSO 0%, maximal phenethylamine 100%. activation, % at 3 µM. shares compounds with TAAR1 agonist. 82% of 2,400 active;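 active = activation above a cutoff set at the run's mean compound activation plus 3 SD, cut at about 39% in these data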
Ga16 nonsel ag: counter-screen for TAAR1 agonists: nonselective agonists in parental cells; AID 651787; 50% of 2,400 active; activation, % at 3 µM; shares compounds with TAAR1 agonist; CHO-Ga16 parental, Fluo-8 calcium fluorescence; normalized to maximal ATP response, DMSO zero;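 active = activation above the run cutoff, the mean activation over all tested wells plus 3 SD, cut at about 12% in these data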;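 also: 0% = DMSO wells and 100% = maximal ATP response on the peak over basal ratio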
TAAR1 desensitize: human TAAR1 agonist that also desensitizes the receptor | shares compounds with TAAR1 agonist | inhibition, % at 3 µM | 46% of 2,400 active | CHO RD-HGA16 hTAAR1, Fluo-8 calcium, beta-PEA response inhibition;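 active = inhibition above the run cutoff, the mean inhibition of all test compounds plus 3 SD, cut at about 49% in these data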;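 also: beta-PEA stimulus applied at its EC80; loss of beta-PEA calcium signal after compound pretreatment read as receptor desensitization; 0% = DMSO with beta-PEA at EC80 and 100% = DMSO alone without agonist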
Ga16 antag count: nonselective Ga16 antagonism, counter-screen. shares compounds with TAAR1 agonist. CHO-Ga16 ATP-induced calcium, Fluo-8 fluorescence. inhibition, % at 3 µM. 39% of 2,400 active. AID 651952;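 active = inhibition above the plate's mean compound inhibition plus 3 SD, computed per plate, cut at about 22% in these data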;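 also: 0% = EC80 ATP with DMSO and 100% = DMSO wells without ATP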
Numbers without * were called inactive; i = inactive; x = no result given. Most compounds without a hit are left out; they make up all but 4.3% or so of the library.

SMILES	MC4R antag cAMP	MC4R ag barr	B2AR ag	HTR2A ag	TAAR1 agonist	TAAR1 antagonist	TAAR1 ag confirm	Ga16 nonsel ag	TAAR1 desensitize	Ga16 antag count
O=C(CCc1ccccc1)NNC(=O)c1ccncc1	5	0	-3	5	12	-5	x	x	x	x
COc1ccc(CC(N)c2csc(Nc3nccc(C(F)(F)F)n3)n2)cc1 (configuration not stated)	0	1	x	-2	52*	22	53*	21*	28	23*
OC1CCN(c2cc(-c3ccccc3)nc3cc(-c4ccc(F)cc4)nn23)CC1	2	0	-5	0	4	22	x	x	x	x
O=C(O)/C=C/C(=O)NCCCc1ccccc1	5	-2	1	6	74*	34	103*	2	78*	-2
Cc1ccc(S(=O)(=O)NCCCCCCNS(=O)(=O)c2ccc(C)cc2)cc1	3	3	x	0	2	5	x	x	x	x
Cc1cc(C)cc(OCC(=O)Nc2ccc3c4c(cccc24)CC3)c1	12	0	-2	-2	102*	81*	34	0	21	1
CCOc1ncccc1C(=O)NNC(=O)CSc1ccc(Cl)cc1	2	-4	5	8	14	2	x	x	x	x
CCN(CC(=O)NCc1cccs1)CC(=O)Nc1c(Cl)ccc(C)c1Cl	7	0	-4	-6	5	21	x	x	x	x
CC(NC(=O)C(C)N1CCN(Cc2ccccc2)CC1)c1ccccc1 (configuration not stated)	3	-2	14	10	0	-3	x	x	x	x
CC(C)n1cnc2c(NCc3ccccc3)cc(Cc3ccc(F)cc3)cc21	6	3	4	-5	47*	16	19	11	25	19
O=C(NC(=S)Nc1ccc2c(c1)OCO2)c1ccccc1	4	1	-13	-3	3	-17	x	x	x	x
CN(C)CCNc1ncnc2c1sc1nc(N3CCOCC3)c3c(c12)CC(C)(C)SC3	4	1	21	-6	9	-1	x	x	x	x
CC(=O)O[C@@H]1C[C@@]2(C)[C@@H](CC[C@H]2[C@@H](C)/C=C\CC(C)C)C2=C[C@@H](O)[C@@]3(O)C[C@@H](O)[C@H](O)C[C@]3(CO)[C@]21O	12	-1	x	1	116*	97*	29	16*	22	28*
CC(OC(=O)c1cc2sccc2n1C)C(=O)NCc1ccc(F)cc1 (configuration not stated)	1	-2	2	0	50*	51*	18	17*	4	10
COc1cc(C2c3cc4c(cc3OC(NCCc3ccccc3)C2C)OCO4)cc(OC)c1OC (configuration not stated)	-44	-1	19	9	97*	91*	97*	5	100*	8
c1ccc(-c2cnn3c(-c4ccccc4)c(-c4ccccc4)nc3n2)cc1	-2	0	i	0	77*	63*	100*	121*	84*	82*
Cc1c(Cl)cccc1NC(=O)Nc1ccc(C(N)=O)cc1	5	-1	1	-1	52*	-8	60*	1	24	9
CC1(C)CC(=O)C=C(c2ccccc2-c2ccc3c(c2)OCO3)C1=O	x	x	x	x	-1	-2	x	x	x	x
CCOC(=O)C1=C(C(=O)OCC)C2N(Cc3ccc(C#N)cc3)c3ccccc3[C@@]23C[C@@H](C(=O)OC)N(S(=O)(=O)c2ccc(C#N)cc2)C3=N1 (some centres not stated)	x	x	x	x	1	-24	x	x	x	x
O=C1c2ccccc2C(=O)N1CCCc1cn(C[C@H]2CC[C@@H]([C@@H]3CC[C@H](Cn4cc(CCCN5C(=O)c6ccccc6C5=O)nn4)O3)O2)nn1	-1	-1	-7	0	13	28	x	x	x	x
CCN(CC)S(=O)(=O)c1ccc(C)c(NC(=O)COC(=O)C=C(C)C)c1	-2	2	8	-1	-3	-21	x	x	x	x
O=C(COc1ccc(Cl)cc1Cl)Nc1ccc(CN2CCCCC2)cc1	6	-2	-3	-3	51*	7	84*	40*	41	27*
Cc1cc(C)c(OCCCCNCc2ccccc2)c(Cl)c1	0	6	14	3	48*	-8	48*	22*	23	24*
COc1ccc(CCNC(=O)CSCc2ccc([N+](=O)[O-])cc2)cc1	16	-1	-1	1	0	-3	x	x	x	x
O=c1cnnc(Nc2cccc(F)c2)[nH]1	8	-3	4	-1	64*	37	74*	0	48	12
SMILES	MC4R antag cAMP	MC4R ag barr	B2AR ag	HTR2A ag	TAAR1 agonist	TAAR1 antagonist	TAAR1 ag confirm	Ga16 nonsel ag	TAAR1 desensitize	Ga16 antag count
O=C(Cc1c(F)cccc1Cl)NNC(=O)c1ccccc1Cl	2	-1	-1	0	2	16	x	x	x	x
Cc1cc2c(c(=O)o1)[C@@]1(C(=O)N(C)c3ccccc31)C1=C(CC(C)(C)CC1=O)O2	x	x	x	x	14	-19	x	x	x	x
COC(=O)[C@@H](Cc1ccccc1)N[C@H](/C=C/c1ccccc1)[C@@H](O)Cc1ccccc1	x	x	x	x	-1	14	x	x	x	x
CC(=O)N(Cc1ccc(F)cc1)C1=C(NCCc2ccccc2)C(=O)c2ccccc2C1=O	-1	-1	-4	-3	50*	-2	29	0	21	14
Cc1cccc(CCNCc2c(C(=O)O)c(C)n(-c3ccccc3)c2C)c1	-4	1	16	3	58*	6	78*	1	44	3
Cc1ccccc1-c1ccccc1CN1[C@@H](C(C)C)COCCS1(=O)=O	24	5	9	-2	3	-11	x	x	x	x
COc1ccc(C(=O)NNC(=S)NC(=O)c2cc(-c3ccccc3)nc3ccccc23)cc1	15	-3	-1	7	128*	88*	122*	94*	95*	73*
CCN=C1SC(C(=O)Nc2ccc(OCC)cc2)CC(=O)N1CC (configuration not stated)	-6	2	4	-1	24	47	x	x	x	x
CN1CCN(C(=O)c2cc3c(s2)-c2ccccc2S(=O)(=O)C3)CC1	-6	-1	-1	-2	1	-11	x	x	x	x
